TRPC6 inh: mouse TRPC6 channel inhibition; HEK293-TRPC6, membrane potential dye, ACh-evoked depolarization; active compounds read low; AID 2553; B-score at 10 µM; hit rate 1.1% among 310,000;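 active means B-score under library mean minus 3 SD, initial fluorescence not abnormally high, positive integrated signal ratio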;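 further: B-score derived from integrated fluorescence ratio over the kinetic read; more negative B-score means stronger inhibition of depolarization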
TRPC4 PAM: allosterically enhances the mouse TRPC4 cation channel. Q9QUQ5. HEK293 TRPC4beta/mu-opioid, DAMGO EC20, Fluo-4 Ca2+ flux; active compounds read high. B-score at 10 µM. hit rate 0.42% among 310,000. AID 2227;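 active means B-score of calcium response area above 5 SD of library B-scores, with initial fluorescence ratio within 5 SD of library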
Target sequence (Q9QUQ5 whole entry, looked up): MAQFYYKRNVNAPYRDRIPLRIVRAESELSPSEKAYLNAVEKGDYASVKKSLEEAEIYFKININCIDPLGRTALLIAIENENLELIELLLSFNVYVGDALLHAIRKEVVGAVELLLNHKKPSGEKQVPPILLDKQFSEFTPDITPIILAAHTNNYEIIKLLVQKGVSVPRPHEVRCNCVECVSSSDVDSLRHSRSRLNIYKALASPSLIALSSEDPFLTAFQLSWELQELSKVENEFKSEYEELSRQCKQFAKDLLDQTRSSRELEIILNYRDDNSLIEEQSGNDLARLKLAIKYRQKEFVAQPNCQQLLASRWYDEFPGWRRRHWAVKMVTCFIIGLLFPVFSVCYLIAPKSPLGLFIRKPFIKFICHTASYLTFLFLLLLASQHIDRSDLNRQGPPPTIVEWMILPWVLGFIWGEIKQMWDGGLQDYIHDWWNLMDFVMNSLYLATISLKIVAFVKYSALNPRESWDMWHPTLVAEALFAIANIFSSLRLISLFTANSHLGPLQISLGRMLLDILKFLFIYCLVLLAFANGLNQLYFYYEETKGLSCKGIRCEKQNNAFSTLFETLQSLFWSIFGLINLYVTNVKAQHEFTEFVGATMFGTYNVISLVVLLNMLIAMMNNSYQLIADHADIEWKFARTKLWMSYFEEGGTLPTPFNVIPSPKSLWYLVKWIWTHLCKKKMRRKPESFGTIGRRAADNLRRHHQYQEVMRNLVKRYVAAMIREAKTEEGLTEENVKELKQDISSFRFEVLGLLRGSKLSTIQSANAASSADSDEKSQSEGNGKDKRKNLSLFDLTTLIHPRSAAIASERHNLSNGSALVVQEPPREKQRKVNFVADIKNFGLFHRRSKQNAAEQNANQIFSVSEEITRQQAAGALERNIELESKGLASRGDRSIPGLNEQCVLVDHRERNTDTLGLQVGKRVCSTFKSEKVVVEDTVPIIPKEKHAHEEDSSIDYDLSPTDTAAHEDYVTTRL
TRPC4 act: TRPC4 (mouse) channel activation. B-score at 10 µM. hit rate 0.49% among 310,000. Q9QUQ5. HEK293 TRPC4beta/mu-opioid, Fluo4 calcium fluorescence; active compounds read high. AID 2237;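 active means B-score above 5 SD of library B-scores, and initial fluorescence ratio not above library mean plus 5 SD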;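 further: positive B-score marks a calcium rise read as TRPC4 activation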
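Assay system – TRPC4beta and mu-opioid receptor HEK293 stable cells · Measured by – Fluo4 fluorescence, kinetic · Schedule – dye loading 45 min room temperature, 110 s kinetic read · Read-out – B-scored integrated calcium fluorescence ratio · Controls – buffer and maximal DAMGO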
TRPC6 act: activates the mouse TRPC6 cation channel; B-score at 10 µM; hit rate 0.13% among 310,000; HEK293-TRPC6 membrane potential dye fluorescence; active compounds read high; AID 2550; Q61143;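 active means B-score of the integrated fluorescence ratio above library mean plus 3 SD, and starting fluorescence ratio within library mean plus 5 SD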;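 further: higher score means more depolarization so channel activation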
TRPC4 inh: blocks the mouse TRPC4 cation channel; HEK293 TRPC4beta/mu-opioid, DAMGO-evoked Fluo4 calcium flux; active compounds read low; B-score at 10 µM; hit rate 0.39% among 300,000; AID 2247;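 active means B-score over 3 SD under the library average, no early fluorescence shift, positive overall ratio signal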
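Material: HEK293 cells with stable TRPC4beta plus mu-opioid receptor expression / Probe or stimulus: DAMGO in two steps, submaximal then maximal / Compound: single concentration per test compound / Technique: kinetic Fluo4 fluorescence imaging of calcium influx / Read-out: per-well B score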
TRPC4 spec 2: second selectivity test of TRPC6 inhibitors: effect on mouse TRPC4; shares compounds with TRPC6 inh; HEK293 TRPC4/MOR, membrane potential dye fluorescence; channel activated by saturating DAMGO dose; inhibition, % at 10 µM; hit rate 42% among 920; AID 2776;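 active means compounds whose fluorescence signal differed from control wells by over 3 SD, either direction, in both duplicate plates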
TRPC4 spec: tests whether TRPC6 inhibitors also affect mouse TRPC4; shares compounds with TRPC6 inh; HEK293 TRPC4/mu-opioid, membrane potential fluorescence; activity change, negative = inhibition, % at 10 µM; hit rate 61% among 920; AID 2777;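 active means rise or fall in signal beyond 3 SD of buffer-only wells in both replicate plates, either sign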;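 further: integrated kinetic ratio of fluorescence range over baseline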
HEK293 MPD ctr 2-1: second check of TRPC6 inhibitor effects in parental HEK293 cells. hit rate 31% among 920. signal change vs control, % at 10 µM. shares compounds with TRPC6 inh. parental HEK293 membrane potential dye fluorescence; maximal acetylcholine challenge after compound addition;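 active means membrane potential signal moving either way by over 3 SD of the maximum-effect control, in both duplicate plates, meaning non-specific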
HEK293 MPD ctr-1: parental HEK293 nonspecific activity of TRPC6 inhibitors; shares compounds with TRPC6 inh; parental HEK293 membrane potential dye fluorescence; membrane potential signal change, % at 10 µM; hit rate 60% among 920; AID 2780;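 active means membrane potential signal shifting up or down by more than 3 SD of buffer-only wells, on both duplicate plates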
HEK293 MPD ctr-2: checks TRPC6 modulator effects in parental HEK293 cells | shares compounds with TRPC6 inh | membrane potential dye fluorescence | membrane potential signal change, % at 10 µM | hit rate 51% among 2,400;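 active means membrane potential signal moves up or down beyond 5 SD from buffer-only wells, on both duplicate plates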
HEK293 MPD ctr 2-2: second counter-screen for TRPC6 modulators: effect in parental HEK293 cells. shares compounds with TRPC6 inh. membrane potential dye fluorescence; after compound, maximal acetylcholine stimulation. inhibition, % at 10 µM. hit rate 14% among 2,400. AID 488926;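 active means membrane potential signal drops by more than 5 SD from the mean control signal, in both duplicate plates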
TRPC4 ctr mod: mouse TRPC4 off-target activity of TRPC6 modulators. HEK293 TRPC4/mu-opioid, membrane potential fluorescence. shares compounds with TRPC6 inh. hit rate 69% among 2,400. percent change from control (negative = decrease, positive = increase), % at 10 µM;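 active means membrane potential signal moved up or down beyond 5 SD of buffer control wells, in both duplicate plates, actives on both sides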
TRPC4/MOR inh 2: mouse TRPC4 off-target activity of TRPC6 modulators, second screen; shares compounds with TRPC6 inh; HEK293 TRPC4/mu-opioid, membrane potential dye fluorescence; stimulated with maximal-effect DAMGO; inhibition, % at 10 µM; hit rate 55% among 2,400;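 active means drop in membrane potential signal beyond 5 SD of the control wells in both duplicate plates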;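 further: TRPC4 counter screen for TRPC6 hits run under conditions tuned for TRPC6 not TRPC4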
TRPC6 inh conf: confirmation of mouse TRPC6 inhibitors; shares compounds with TRPC6 inh; HEK293-TRPC6, membrane potential dye, ACh-evoked depolarization; inhibition, % at 10 µM; hit rate 43% among 3,300; AID 488960;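 active means fluorescence ratio falls more than 5 SD below the full-stimulation control mean, in both duplicate runs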;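 further: integrated fluorescence ratio of peak minus minimum over baseline after agonist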
TRPC6 act confirm: confirmation of mouse TRPC6 activators; shares compounds with TRPC6 inh; HEK293-TRPC6 membrane potential dye fluorescence, FDSS; activation, % at 10 µM; hit rate 11% among 2,800; AID 488961;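 active means ratio signal rise beyond 5 SD above unstimulated control wells' mean, seen in both duplicate runs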
Of the large screens only hits and unclear results are named; the others gave an inactive call (follow-up assays come after a bar, where shown). Sampled rows, rich in hits. Any-hit rate of the full collection: about 2.3%.

Cc1ccccc1N(CC(=O)N/N=C/c1ccc(Cl)cc1)C(=O)c1ccccc1	none
O=C1/C(=C/c2ccccc2)Nc2ccccc21	TRPC4 act 83, TRPC6 act 70 | HEK293 MPD ctr-2 active | HEK293 MPD ctr 2-2 active | TRPC4 ctr mod 309% | TRPC4/MOR inh 2 inactive | TRPC6 act confirm 587%
COc1cccc(N2CCc3c(C)nc4ccc(Cl)cc4c32)c1	TRPC6 inh -6.2 | HEK293 MPD ctr-2 inactive | HEK293 MPD ctr 2-2 58% | TRPC4 ctr mod inactive | TRPC4/MOR inh 2 88% | TRPC6 inh conf 62% | TRPC6 act confirm inactive
Fc1ccc(COc2ccc(Br)cc2CNCC2CCCO2)cc1 (stereo not given)	none
Cc1cc(C)c(C#N)c(Oc2ccccc2Br)n1	none
CCOCCCNC(=S)Nc1ccc2nc(N3CCCC3)cc(C)c2c1	TRPC6 inh -5.6 | HEK293 MPD ctr-2 -138% | HEK293 MPD ctr 2-2 inactive | TRPC4 ctr mod -26% | TRPC4/MOR inh 2 40% | TRPC6 inh conf 44% | TRPC6 act confirm inactive
Cc1cc(C(=O)NNC(=O)c2sccc2C)c(C)o1	none
CCOC(=O)N1CCN(C(=O)c2cccc(S(=O)(=O)Nc3ccc(Br)cc3)c2)CC1	TRPC6 inh -9 | TRPC4 spec 2 inactive | TRPC4 spec inactive | HEK293 MPD ctr 2-1 252% | HEK293 MPD ctr-1 inactive | TRPC6 inh conf inactive
COc1ccccc1Nc1nc(NCC2CCCO2)c2ccccc2n1 (stereo not given)	TRPC6 inh -8.8, TRPC4 inh -7 | TRPC4 spec 2 32% | TRPC4 spec -13% | HEK293 MPD ctr 2-1 inactive | HEK293 MPD ctr-1 -139% | TRPC6 inh conf 112% | TRPC6 act confirm inactive
C=CCOc1c(CNC2CCCC2)cc(Cl)cc1OC	TRPC6 inh -5.4, TRPC4 inh -6 | HEK293 MPD ctr-2 431% | HEK293 MPD ctr 2-2 151% | TRPC4 ctr mod 99% | TRPC4/MOR inh 2 90% | TRPC6 inh conf 95%
CC(=O)Nc1ccc(S(=O)(=O)Oc2cccc(/C=N/N=C3/NC(=O)C(CC(=O)O)S3)c2)cc1 (stereo not given)	none
CCOc1ccc(NC(C)c2cc(Cl)ccc2O)cc1 (stereo not given)	TRPC6 inh -5.2 | HEK293 MPD ctr-2 inactive | HEK293 MPD ctr 2-2 inactive | TRPC4 ctr mod -15% | TRPC4/MOR inh 2 38% | TRPC6 inh conf inactive | TRPC6 act confirm inactive
CCCn1c(SCC(=O)Nc2cc(Cl)ccc2Cl)n[nH]c1=O	none
CC(=O)Nc1ccc(S(=O)(=O)NC2=C(N3CCN(Cc4ccccc4)CC3)C(=O)c3ccccc3C2=O)cc1	TRPC6 inh -6.6, TRPC4 inh -6 | HEK293 MPD ctr-2 -224% | HEK293 MPD ctr 2-2 inactive | TRPC4 ctr mod -34% | TRPC4/MOR inh 2 90% | TRPC6 inh conf 68% | TRPC6 act confirm inactive
Cc1cc(F)ccc1NS(=O)(=O)c1c(C(=O)N2CCOCC2)c(C)n(C)c1C	none
O=C(CCC1CCCCC1)NCCN1C2=NC[C@@H](Cc3ccccc3)N2C[C@H]1Cc1ccc(O)cc1	TRPC6 inh -5.5 | HEK293 MPD ctr-2 inactive | HEK293 MPD ctr 2-2 inactive | TRPC4 ctr mod inactive | TRPC4/MOR inh 2 inactive | TRPC6 inh conf inactive | TRPC6 act confirm inactive
Cc1cc(C)n(-c2nc(NCc3cccnc3)c3c4c(sc3n2)COC(C)(C)C4)n1	TRPC6 inh -7.4 | TRPC4 spec 2 inactive | TRPC4 spec inactive | HEK293 MPD ctr 2-1 inactive | HEK293 MPD ctr-1 inactive | TRPC6 inh conf inactive | TRPC6 act confirm inactive
CCC(=O)c1ccc(OCCn2cnc3ccccc32)cc1	none
Nc1cccc(-n2nnnc2CN2CCOCC2)c1	none
C=CCn1c(SCC(=O)c2ccc(Br)cc2)nnc1C(CC(C)C)NC(=O)c1cccs1 (stereo not given)	none
O=C(/C=C/c1ccc(Cl)cc1Cl)N(Cc1ccccc1)C1CCS(=O)(=O)C1 (stereo not given)	none
COC1CCCN(Cc2cn(C)nc2-c2ccc(Oc3ccccc3)cc2)C1 (stereo not given)	none
O=C(COc1ccccc1)NCCSc1ccccc1	TRPC6 inh -5.77 | HEK293 MPD ctr-2 inactive | HEK293 MPD ctr 2-2 inactive | TRPC4 ctr mod 8.5% | TRPC4/MOR inh 2 inactive | TRPC6 inh conf inactive
CC(=O)c1cccc(NC(=O)CN2CCc3cc4c(cc3C2C)OCCCO4)c1 (stereo not given)	none
CC(C)C(Sc1nc(-c2ccccc2)cc(-c2ccccc2)c1C#N)C(=O)O (stereo not given)	TRPC6 act 13.3 | HEK293 MPD ctr-2 355.0% | HEK293 MPD ctr 2-2 inactive | TRPC4 ctr mod 66.5% | TRPC4/MOR inh 2 inactive | TRPC6 inh conf inactive | TRPC6 act confirm 126.0%
Cc1cc(C)cc(NCc2cc3c(cc2[N+](=O)[O-])OCO3)c1	none
CCOC(=O)c1c(C)n(C)c2ccc(OC)c(NC(=O)CCN3CCC(Cc4ccccc4)CC3)c12	TRPC6 inh -5.2 | HEK293 MPD ctr-2 inactive | HEK293 MPD ctr 2-2 inactive | TRPC4 ctr mod inactive | TRPC4/MOR inh 2 70% | TRPC6 inh conf 54% | TRPC6 act confirm inactive
CN(C)C(CNC(=O)c1cccc(NS(=O)(=O)c2ccc(Br)cc2)c1)c1ccco1 (stereo not given)	TRPC6 inh -5.7 | HEK293 MPD ctr-2 inactive | HEK293 MPD ctr 2-2 inactive | TRPC4 ctr mod 9.5% | TRPC4/MOR inh 2 inactive | TRPC6 inh conf inactive | TRPC6 act confirm inactive
COCCCn1c(=NC(=O)c2ccccc2)c(C#N)cc2c(=O)n3cccc(C)c3nc21	TRPC6 inh -6.65 | HEK293 MPD ctr-2 inactive | HEK293 MPD ctr 2-2 inactive | TRPC4 ctr mod inactive | TRPC4/MOR inh 2 inactive | TRPC6 inh conf inactive | TRPC6 act confirm inactive
